Experimental data taken from paper PMC9279713 (Acta Pharmaceutica Sinica. B, 2021).

Experiments:
[1] = system: CT26, HCT116 and SW620 cells; assay: Western blotting of HIF-1α, PD-L1, HMGA1, p-Erk and p-Akt expression; format: cell-based
How it was run: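 Cells were exposed to a range of test compound concentrations and then lysed in RIPA buffer containing 1% protease and 2% phosphatase inhibitors. Total lysate (20 μg protein per lane) was run on SDS-PAGE and transferred to PVDF. Membranes were blocked in 5% milk/TBST, incubated with primary antibodies overnight at 4 °C, then with an HRP-labelled secondary antibody for 2 h at room temperature.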

HCT116 and CT26 cells = assay: Immunogenic cell death: immunofluorescence of CRT and HMGB1; format: cell-based; details: 100 nmol/L

In the case of deoxybouvardin [RA-V], the HMGA1 expression ([1]; CT26, HCT116 and SW620 cells) is reported as “inhibited significantly”, the “p-Akt and p-Erk expression” value ([1]; CT26, HCT116 and SW620 cells) is reported as “decreased” and the PD-L1 expression ([1]; CT26 cells, different concentrations) is reported as “down-regulated PD-L1 expression remarkably”. The “ICD effect: pre-apoptotic CRT exposure to membrane surface” value (HCT116 and CT26 cells) was “failed to elicit significant pre-apoptotic CRT exposure”.
